Series [1] has as its system low-social male rhesus monkeys. The format is in vivo, rhesus macaques (Macaca mulatta). The settings on record: N = 8. Summed up:
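Low-social males habituated and given refresher mask training; next day nebulized at 0900 with 0, 25 or 50 IU per 1 mL (diluent placebo), order by modified Latin square, one-week washout. From 30 min post-dose, viewed on a monitor 61 cm from the cage videos of an unfamiliar adult male showing affiliative or aggressive behavior, interspersed with neutral nonsocial bouts, with a unique stimulus set per dose.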

Series [2] in a line: Pharmacokinetics of nebulized AVP: cisternal CSF AVP levels. Type of series: in vivo, rhesus macaques (Macaca mulatta). The settings on record: N = 4, ELISA. Summed up:
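Same blinded nebulization at 0900. Sedation with dexmedetomidine (0.015 to 0.075 mg/kg) plus ketamine (5 to 30 mg/kg) at 20 min. Paired cisternal CSF and femoral venous blood sampled at two timepoints per session (30/90 or 60/120 min). Blood-contaminated CSF excluded. Unextracted CSF run by enzyme immunoassay in duplicate. Values given as ratio to matched placebo timepoint, log-transformed, REML mixed model.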
(An ELISA detects its analyte on a solid surface through an enzyme-linked reagent.)

The nature of series [3]: Pharmacokinetics of nebulized AVP: plasma AVP levels. The settings on record: N = 4, ELISA. Type of series: in vivo, rhesus macaques (Macaca mulatta). Summed up:
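Nebulized through a face mask for 2 min 40 s of cumulative breathing at 0900 (0, 25 or 50 IU per 1 mL; diluent vehicle as placebo). Sedated with dexmedetomidine/ketamine 20 min later. Femoral blood sampled at two of 30/60/90/120 min, on EDTA, spun 1600×g 4 °C 15 min. Plasma extracted, nitrogen-dried, reconstituted, enzyme immunoassay in duplicate, expressed as ratio to the matched placebo timepoint. Washout ≥1 week.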

The test system of series [4] is low-social male rhesus monkeys. Put plainly: Face recognition memory, visual paired comparison task. Type of series: in vivo, rhesus macaques (Macaca mulatta). Put shortly:
(§1)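 Young adult males trained to breathe via mask-attached nebulizer until 2 min 40 s cumulative breathing. Dosed 0, 25 or 50 IU AVP per 1 mL in 0.4% 4-chlorobutanol/0.9% NaCl vehicle (vehicle as placebo), modified Latin square order, blinded, ≥1-week washout, 0900 dosing. Unique stimulus sets per dose on monitor. Looks +1 each; ln(novel/familiar) analysed by repeated-measures REML mixed model.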

Series [5] relates to low-social male rhesus monkeys. Put plainly: Object recognition memory, visual paired comparison task. The format is in vivo, rhesus macaques (Macaca mulatta). The settings on record: nebulized AVP (25 and 50 IU pooled) vs placebo, within-subjects, N = 8, testing began 30 min after nebulization. Put shortly: as §1
Series [6] deals with children with ASD. The settings on record: 4-wk intranasal AVP treatment, pilot clinical trial; cited from earlier work.
Series [7] concerns people with ASD. The settings on record: multisite clinical trial; cited from earlier work.
[8] abbreviates: nebulized AVP (25 and 50 IU pooled) vs placebo, within-subjects.
Where [9] appears, read: nebulized 25 or 50 IU AVP, 30, 60, 90, 120 min postnebulization.

On to `NC(=O)CC[C@@H]1NC(=O)[C@H](Cc2ccccc2)NC(=O)[C@H](Cc2ccc(O)cc2)NC(=O)[C@@H](N)CSSC[C@@H](C(=O)N2CCC[C@H]2C(=O)N[C@@H](CCCN=C(N)N)C(=O)NCC(N)=O)NC(=O)[C@H](CC(N)=O)NC1=O` [AVP, [ARG8]-vasopressin], for which, in series [1] (setting [8]), the “affiliative response rate to conspecific aggressive cues” value is given as “no treatment-related difference”, the “affiliative responses to conspecific affiliative communication cues” value is “reciprocated affiliative communication cues with species-typical affiliative responses” and the “aggressive responses to conspecific aggressive or affiliative overtures” value is reported as “did not increase”. In addition, in series [1] (nebulized AVP), the “affiliative response findings, 25 IU vs 50 IU AVP dose” value is “did not differ between the 25 and 50 IU AVP doses”; the “aggressive response findings, 25 IU vs 50 IU AVP dose” value is “did not differ between the 25 and 50 IU AVP doses”. Further, in series [2] (setting [9]), the “cisternal CSF AVP levels following AVP nebulization relative to placebo, time course” value was “progressive linear increase”. The “CSF AVP level effect, 50 IU vs 25 IU dose” value in series [2] (nebulized AVP) is recorded as “consistently stronger in the 50 IU AVP dose compared to the 25 IU AVP dose”. The “plasma AVP levels following AVP nebulization relative to placebo, time course” value in series [3] (setting [9]) was “quadratic rise and fall”. Also, in series [3] (nebulized AVP), the “plasma AVP level effect, 50 IU vs 25 IU dose” value is “consistently stronger in the 50 IU AVP dose compared to the 25 IU dose”. In addition, the “face recognition memory (ratio of looks to novel versus familiar faces)” value in series [4] (nebulized AVP (25 and 50 IU pooled) vs placebo, within-subjects, N = 8, testing began 30 min after nebulization) is “rescued”. For the same compound, in series [4] (nebulized AVP, faces and objects, N = 8), the “recognition memory findings, 25 IU vs 50 IU AVP dose” value is “did not differ between the 25 and 50 IU AVP doses”. In series [5], the “object recognition memory (ratio of looks to novel versus familiar objects)” value was “did not differ between treatment conditions”. Further, the “social abilities in children with ASD” value in series [6] was “improves empathic accuracy, facial emotion recognition, and social abilities”.
Regarding `CN1Cc2cc(Cl)ccc2-n2c(nnc2[C@H]2CC[C@H](Oc3ccccn3)CC2)C1` [balovaptan], the “core behavioral symptoms in people with ASD” value in series [7] was “neither balovaptan [an AVPR1A antagonist ([49])], nor OXT ([50]), improve core behavioral symptoms”.
For oxytocin [OXT], in series [7], the “core behavioral symptoms in people with ASD” value is “neither balovaptan [an AVPR1A antagonist ([49])], nor OXT ([50]), improve core behavioral symptoms”.

These data come from article PMC11626171 (Proceedings of the National Academy of Sciences of the …, 2024).
